Measurements taken from ChEMBL document CHEMBL1129968, “Synthesis, dopamine transporter affinity, dopamine uptake inhibition, and locomotor stimulant activity of 2-substituted 3 beta-phenyltropane derivatives” (J Med Chem, 1997).
Values joined by “and” are separate entries in the source; they are usually repeats but may differ in a detail not shown here. Equal values may be shown once.

What was measured:
Mus musculus [1] = species on record: Mus musculus; assay: Stimulation of locomotor activity of Mice; type: functional
In short: (§1)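 Mice given drug or saline vehicle, with horizontal activity counts recorded in 10 min periods over a 60 min session. Eight mice per dose, doses in µmol/kg. The dose-response used the first 30 min after injection. ED50 is from the dose-response, and the maximal stimulant effect and time course were also assessed.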

[2] = biological target: T1, Sodium-dependent dopamine transporter (Rattus norvegicus, UniProt P23977); assay: Displacement of [3H]WIN-35428 from dopamine transporter (DAT) in Rat Caudate Putamen; type: tissue-based
T1 sequence (P23977 whole entry): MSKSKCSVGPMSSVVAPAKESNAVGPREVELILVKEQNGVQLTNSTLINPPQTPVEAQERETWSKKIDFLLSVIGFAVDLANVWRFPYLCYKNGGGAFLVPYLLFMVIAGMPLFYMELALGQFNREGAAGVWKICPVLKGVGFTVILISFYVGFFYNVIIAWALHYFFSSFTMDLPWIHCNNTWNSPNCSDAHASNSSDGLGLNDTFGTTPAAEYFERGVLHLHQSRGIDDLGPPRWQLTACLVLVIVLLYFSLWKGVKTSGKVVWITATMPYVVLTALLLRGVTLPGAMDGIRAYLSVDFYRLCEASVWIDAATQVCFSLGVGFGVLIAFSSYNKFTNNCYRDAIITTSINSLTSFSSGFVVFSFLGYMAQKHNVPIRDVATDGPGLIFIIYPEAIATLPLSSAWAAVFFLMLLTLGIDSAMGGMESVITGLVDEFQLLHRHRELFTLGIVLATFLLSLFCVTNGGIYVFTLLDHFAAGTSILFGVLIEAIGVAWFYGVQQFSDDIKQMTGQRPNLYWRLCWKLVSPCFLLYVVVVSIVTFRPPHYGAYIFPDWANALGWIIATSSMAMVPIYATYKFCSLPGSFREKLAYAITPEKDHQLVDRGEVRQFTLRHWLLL
In short: (§2)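 Ki is the inhibition constant derived for the unlabeled ligand. Values are the mean ± SEM of three experiments run in triplicate. Compounds were tested as HCl salts unless noted, some as fumarate salts. Data were fitted to single-site versus two-site binding models.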

Rattus norvegicus [3] = species on record: Rattus norvegicus; assay: Compound was evaluated for inhibition of [3H]- dopamine uptake in rat caudate - putamen tissue.; type: functional
In short: (§3)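 [3H]dopamine uptake into rat caudate-putamen tissue. IC50 values are the mean ± SEM of three experiments, each run in triplicate. Compounds were tested as HCl salts unless noted, some as fumarate salts.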

Rattus norvegicus [4] = species on record: Rattus norvegicus; assay: Values for substitution for Cocaine in rats Trained to discriminate Cocaine from saline; type: functional
In short: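 Read-out is the percentage of responses on the cocaine-appropriate lever, with doses in µmol/kg. Lever selection was counted unreliable below 0.02 responses/s, and a point was dropped if fewer than half of subjects met this rate. Four to six rats per point. ED50 given with 95% confidence limits.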

Mus musculus [5] = species on record: Mus musculus; assay: Stimulation of locomotor activity of mice; type: functional; in short: as §1
Rattus norvegicus [6] = species on record: Rattus norvegicus; assay: Compound was evaluated for inhibition of [3H]- dopamine Uptake in rat caudate - putamen tissue.; type: functional; in short: as §3
[7] = biological target: T1, Sodium-dependent dopamine transporter; assay: Compound was evaluated for its ability to displace [3H]WIN-35428 from dopamine transporter in rat caudate putamen tissue; type: tissue-based
In short: as §2, with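 “Rat caudate-putamen tissue, displacing bound [3H]WIN 35,428. Ki” for “Ki”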

Row | Compound | ED50 (Mus musculus [1]) | Ki [2] | IC50 (Rattus norvegicus [3]) | ED50 (Rattus norvegicus [4]) | Max effect (Mus musculus [5]) | IC50 (Rattus norvegicus [6]) | ED50 (Mus musculus [5]) | Ki [7]
1 | COC(=O)/C=C/C1C(c2ccccc2)CC2CCC1N2C (stereo not given) | 4.74 µmol/kg | 22 nM | 123 nM | 12.8 µmol/kg | 14996 Counts 10min-1 | – | – | –
2 | COC(=O)CCCCC1C(c2ccccc2)CC2CCC1N2C (stereo not given) | – | 30 nM | – | – | – | 130 nM | – | –
3 | CN1C2CCC1C(CCC(=O)c1ccccc1)C(c1ccccc1)C2 (stereo not given) | – | 28 nM | – | – | – | 47 nM | – | –
4 | CN1C2CCC1C(CCCc1ccccc1)C(c1ccccc1)C2 (stereo not given) | – | 16 nM | – | – | – | 43 nM | – | –
5 | COC(=O)/C=C/CCC1C(c2ccccc2)CC2CCC1N2C (stereo not given) | – | 20 nM | – | 15 µmol/kg | 17327 Counts 10min-1 | 203 nM | 9.21 µmol/kg | –
6 | COC(=O)CCC1C(c2ccccc2)CC2CCC1N2C (stereo not given) | – | 23 nM | 166 nM | – | – | – | – | –
7 | CN1C2CCC1C(CCCO)C(c1ccccc1)C2 (stereo not given) | – | 11 nM | – | 12.9 µmol/kg | 20820 Counts 10min-1 | 64 nM | 12 µmol/kg | –
8 | CN1C2CCC1C(/C=C/CO)C(c1ccccc1)C2 (stereo not given) | – | – | 159 nM | – | – | – | – | 26 nM
9 | COC(=O)[C@@H]1C2CC[C@H](C[C@@H]1c1ccccc1)N2C (single isomer, unassigned) | – | 33 nM and 314 nM | – | – | – | 373 nM | – | –
10 | COC(=O)[C@H]1[C@@H](OC(=O)c2ccccc2)C[C@@H]2CC[C@H]1N2C [COCAINE] | – | – | – | 8.74 µmol/kg | 12518 Counts 10min-1 | – | 20.8 µmol/kg | –
